The term IC50 denotes the midpoint of a concentration-inhibition curve. As usually defined, the inhibition is how much of the control response was suppressed.

The results in this text go back to ChEMBL document CHEMBL1141306, “ES-242 derivatives and cycloheptapeptides from Cordyceps sp. strains BCC 16173 and BCC 16176” (J Nat Prod, 2007).

Non-standard residues stand in square brackets, D forms with d. Residues, ends and D or L forms follow the SMILES beside them. NMeY = CN[C@@H](Cc1ccc(O)cc1)C(=O)O; dNMeF = CN[C@H](Cc1ccccc1)C(=O)O; Sar = CNCC(=O)O

Assay [1] relates to Plasmodium falciparum. Briefly: Antimalarial activity against multidrug-resistant Plasmodium falciparum K1. The class given is functional, organism-based. The method, boiled down:
(§1)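 Multidrug-resistant P. falciparum K1 cultures assayed by microculture radioisotope technique (Desjardins method). IC50 determined, and percent inhibition measured at a single concentration of 10 µg/mL.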

The test system of assay [2] is Plasmodium falciparum. Briefly: Antimalarial activity against multidrug-resistant Plasmodium falciparum K1 at 10 ug/mL. The class given is functional. The method, boiled down:
as §1

For assay [3], the system named is KB. Kind of assay: Cytotoxicity against human KB cells. The class given is functional, cell-based. Summed up: (§2)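 Colorimetric cytotoxicity assay on KB (oral epidermoid carcinoma), BC (breast cancer), NCI-H187 (small cell lung cancer) and Vero (African green monkey kidney fibroblast) cells. Values reported as IC50 (µM).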
The subject of assay [4] is NCI-H187. Kind of assay: Cytotoxicity against human NCI-H187 cells. The class given is functional, cell-based. The method, boiled down:
as §2

In assay [5] the test system is Vero. Briefly: Cytotoxicity against african green monkey Vero cells. The conditions noted are these: Chlorocebus sabaeus. The class given is cell-based. Summed up:
as §2

Assay [6] can be described thus: Cytotoxicity against human BC cells. The class given is functional, cell-based. The method, boiled down: as §2

The compound `COc1cc(OC)c2c(O)c3c(c(-c4c5c(c(O)c6c(OC)cc(OC)cc46)CO[C@@H](C)[C@H]5OC(C)=O)c2c1)[C@H](OC(C)=O)[C@H](C)OC3` returned an IC50 in assay [1] of 3.3 µM.

In the case of `COc1cc(OC)c2c(O)c3c(c(-c4c(OC)cc(OC)c5c(O)c6c(cc45)[C@H](O)[C@H](C)OC6)c2c1)[C@H](O)[C@H](C)OC3`, the inhibition at 10 µg/mL in assay [2] was < 50%. Besides, in assay [1], the IC50 was determined as 12 µM.

As to `COc1cc(OC)c2c(O)c3c(c(-c4c5c(c(O)c6c(OC)cc(OC)cc46)CO[C@@H](C)[C@H]5O)c2c1)[C@H](O)[C@H](C)OC3`, in assay [2], the inhibition at 10 µg/mL was < 50%. In addition, inhibition in assay [1] was half-maximal at 8.1 µM (IC50).

Take `COc1cc(OC)c2c(O)c3c(c(-c4c5c(c(O)c6c(OC)cc(O)cc46)CO[C@@H](C)[C@H]5O)c2c1)[C@H](O)[C@H](C)OC3`: the inhibition at 10 µg/mL in assay [2] was < 50%.

As for `COc1cc(OC)c2c(O)c3c(c(-c4c5c(c(O)c6c(OC)cc(O)cc46)CO[C@@H](C)[C@H]5OC(C)=O)c2c1)[C@H](OC(C)=O)[C@H](C)OC3`, in assay [2], the inhibition at 10 µg/mL is < 50%.

With `COc1cc(OC)c2c(O)c3c(c(-c4c(O)cc(OC)c5c(O)c6c(cc45)[C@H](O)[C@H](C)OC6)c2c1)[C@H](O)[C@H](C)OC3`, the IC50 in assay [1] worked out at 3.3 µM.

Take `CC[C@H](C)[C@@H]1NC(=O)[C@H](Cc2ccc(O)cc2)N(C)C(=O)[C@H](Cc2ccccc2)NC(=O)CN(C)C(=O)[C@@H]2CCCN2C(=O)[C@@H](Cc2ccccc2)N(C)C(=O)[C@H](CC(C)C)NC1=O` [CORDYHEPTAPEPTIDE A] (cyclo(F[NMeY]IL[dNMeF]P[Sar])): the IC50 in assay [3] stood at 0.78 µM; in assay [4], 0.18 µM; in assay [1], 3.8 µM; in assay [5], 14 µM; in assay [6] it was 0.2 µM.
